The values that follow come from ChEMBL document CHEMBL1949657, “Chemical modification of the multitarget neuroprotective compound fisetin” (J Med Chem, 2012).

Experiment [1] is described as follows: Antioxidant activity against ABTS radical assessed as trolox equivalent after 4 mins by TEAC assay. It counts as functional. The procedure, abridged:
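ABTS radical cation formed overnight with potassium persulfate and diluted to OD ~0.7 at 734 nm, then mixed with derivative in ethanol. Loss of A734 followed over 4 min. TEAC = slope of % absorbance inhibition vs concentration divided by the slope for Trolox.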

In experiment [2] the test system is HT-22. Put plainly: Neuroprotective activity against glutamate-induced GSH loss in mouse HT22 cells assessed as intracellular GSH level at 1 to 10 uM after 24 hrs. It counts as functional, cell-based. The procedure, abridged:
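HT22 cells given derivatives (1–10 μM) with 5 mM glutamate. After 24 h, cell extracts analysed for total intracellular GSH by chemical assay. Fisetin 10 μM as positive control. Tested twice; positives tested a third time.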

In experiment [3] the test system is PC-12. Put plainly: Neurotrophic activity in rat PC12 cells assessed as neurite outgrowth at 1 to 10 uM after 24 hrs. It counts as functional, cell-based. Put shortly: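 PC12 cells in N2 medium given derivatives (1–10 μM) for 24 h, fisetin 10 μM as positive control. 100 cells counted in each of three fields. A cell scored positive with ≥1 neurite longer than one cell-body diameter. Tested twice; positives tested a third time.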

The test system of experiment [4] is HT-22. Put plainly: Neuroprotective activity in mouse HT22 cells assessed as reduction in IAA-induced ischemia after 24 hrs by MTT assay. It counts as functional, cell-based. The procedure, abridged: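 HT22 cells seeded at 5×10^3/well. Next day switched to DMEM + 7.5% DFCS with 20 μM IAA ± derivative doses for 2 h, then IAA-free medium with derivative for 20 h. MTT 2.5 μg/ml for 4 h at 37 °C, solubilised in DMF/SDS pH 4.7, A570 read. Controls for compound toxicity and assay interference. EC50 from dose series; tested twice, third time if EC50 < 1 μM.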
(In general: Formazan colour is commonly taken as a measure of viable cells.)

The subject of experiment [5] is N9. Put plainly: Antiinflammatory activity in mouse N9 cells assessed as reduction of LPS-induced microglial activation at 1 to 10 uM measured as nitrite level after 24 hrs by Griess reagent-based assay. It counts as functional. More on the design: scale not given: the % may be the effect or the level left. The procedure, abridged:
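N9 microglia in DME with 7.5% DFCS, given 10 μg/ml LPS alone or with derivatives (1–10 μM) for 24 h. Medium spun to remove floating cells, then nitrite measured with Griess reagent, 10 min at room temperature, absorbance 550 nm. Fisetin 10 μM as positive control. Tested twice; positives tested a third time.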

Experiment [6] concerns HT-22. Put plainly: Induction of Nrf2 expression in mouse HT22 cells from 1 to 4 hrs by immunoblotting. It counts as functional, cell-based. The procedure, abridged: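 Nuclear extracts taken from untreated and derivative-treated cells at 1, 2 and 4 h. Equal protein run on 10% SDS-PAGE, blotted to nitrocellulose (Ponceau-S loading check). Probed with anti-Nrf2 (1/1000) and anti-β-actin, HRP secondary, chemiluminescence. Tested twice; positives tested a third time.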

Experiment [7] relates to HT-22. Put plainly: Ratio of fisetin EC50 to compound EC50 for neuroprotectivie activity in mouse HT22 cells. It counts as functional.
Experiment [8] deals with Oryctolagus cuniculus. Put plainly: Neuroprotective activity in New Zealand white rabbit small clot embolism model assessed as reduction in stroke-induced behavioural deficits at 50 mg/kg, iv administered 5 mins post-embolization measured after 24 hrs. It counts as functional, organism-based. On the set-up: dose 50 mg/kg, route intravenous.
Setting [9] is: Mus musculus, HT-22, 24 h, read-out: EC50.

The structures appear in SMILES notation. Activity calls are given as the source filed them.

Broadly, the EC50 is the concentration at which the effect is half-maximal. For the molecule `COc1ccc(/C=C/C(=O)c2cc(C)c(C)cc2O)cc1OCc1ccccc1`, the results for the Activity in experiment [1] and in experiment [5] were 0.12 equiv and 70%, respectively. Further, the outcome in experiment [2], in experiment [3] and in experiment [6] was Active. Besides, the EC50 result in experiment [4] (ht-22) is “Not Active”.

For `Cc1cc(O)c(C(=O)/C=C/c2ccc(O)c(O)c2)cc1C`, the Activity stood at 2.7 equiv in experiment [1] and 94% in experiment [5]. For the same molecule, the result in experiment [2], in experiment [3] and in experiment [6] was Active. Besides, the EC50 in experiment [4] (setting [9]) stood at 50 nM.

Take `COc1ccc(-c2oc3cc(C)c(C)cc3c(=O)c2O)cc1O`: the Activity in experiment [1] worked out at 1.74 equiv; in experiment [5], 72%. Besides, the outcome in experiment [2] and in experiment [3] was inactive. Besides, the “Ratio EC50” value in experiment [7] is 10. Also, the EC50 in experiment [4] (setting [9]) stood at 20 nM.

Take `Cc1cc2oc(-c3ccc(N4CCCC4)c(O)c3)c(O)c(=O)c2cc1C`: the results for the Activity in experiment [1] and in experiment [5] were 2.79 equiv and 21%, respectively. The outcome in experiment [2] and in experiment [3] was Active. In experiment [4] (setting [9]), the EC50 came to 15 nM. In addition, in experiment [6], the outcome was inactive.

Take `CN(C)c1ccc(-c2oc3c(ccc4ccccc43)c(=O)c2O)cc1`: the Activity in experiment [1] came out at 0.93 equiv; in experiment [5], 0%. The result in experiment [2] was Active. Moreover, the outcome in experiment [3] and in experiment [6] was inactive. For the same molecule, in experiment [4] (setting [9]), the EC50 was determined as 40 nM.

On to `Cc1cc2oc(-c3ccc(N4CCCC4)cc3)c(O)c(=O)c2cc1C`, for which the values for the Activity in experiment [1] and in experiment [5] were 2.4 equiv and 0%, respectively. The outcome in experiment [2] and in experiment [3] was Active. In addition, in experiment [4] (setting [9]), the EC50 is 90 nM. Moreover, the outcome in experiment [6] was inactive.

As to `Cc1cc2oc(-c3ccc(N(C)C)cc3)c(O)c(=O)c2cc1C`, the Activity in experiment [1] was determined as 3 equiv; in experiment [5], 11%. In experiment [2], the outcome was Active. For the same molecule, the result in experiment [3] and in experiment [6] was inactive. Besides, in experiment [4] (setting [9]), the EC50 was determined as 20 nM.

Regarding `O=c1c(O)c(-c2ccc(O)c(O)c2)oc2ccccc12`, the Activity came to 2 equiv in experiment [1] and 80% in experiment [5]. For the same molecule, the result in experiment [2], in experiment [3] and in experiment [6] was Active. Besides, the “Ratio EC50” value in experiment [7] is on record as 6. For the same molecule, in experiment [4] (setting [9]), the EC50 was determined as 500 nM.

Regarding `COc1cc(-c2ccc(N3CCCC3)cc2)nc2ccccc12`, the results for the Activity in experiment [1] and in experiment [5] were 0.27 equiv and 67%, respectively. For the same molecule, the outcome in experiment [2] and in experiment [3] was inactive. For the same molecule, in experiment [4] (ht-22), the EC50 entry was “Not Active”.

`CC(C)Oc1cc(-c2ccc(N(C)C)cc2)nc2ccccc12`: the Activity was determined as 0.15 equiv in experiment [1] and 71% in experiment [5]. Besides, the outcome in experiment [2] and in experiment [3] was inactive. Also, the EC50 in experiment [4] (setting [9]) came out at 50 nM.

Take `CC(C)Oc1cc(-c2ccc(N3CCCC3)cc2)nc2ccccc12`: the Activity in experiment [1] worked out at 0.27 equiv; in experiment [5], 67%. Besides, the outcome in experiment [2] and in experiment [3] was inactive. For the same molecule, the EC50 in experiment [4] (setting [9]) is 500 nM.

As to `Cc1cc2oc(-c3ccc(O)cc3O)cc(=O)c2cc1C`, the Activity in experiment [1] came to 0.15 equiv; in experiment [5], 5%. Further, the outcome in experiment [2] and in experiment [3] was inactive. The EC50 in experiment [4] (setting [9]) is above 500 nM.

`CC(C)Oc1cc(-c2ccc(O)cc2O)nc2ccccc12`: the Activity in experiment [1] was determined as 0.27 equiv; in experiment [5], 64%. Moreover, the result in experiment [2] and in experiment [3] was inactive. Further, the EC50 in experiment [4] (setting [9]) is 210 nM.

As to `COc1cc(-c2oc3c(ccc4ccccc43)c(=O)c2O)ccc1OCc1ccccc1`, the Activity in experiment [1] amounted to 0 equiv; in experiment [5], 88%. The outcome in experiment [2] was inactive. For the same molecule, in experiment [3], the outcome was Active. The EC50 in experiment [4] (setting [9]) stood at 80 nM.

As to `COc1cc(-c2oc3cc(C)c(C)cc3c(=O)c2O)ccc1O`, the Activity in experiment [1] was found to be 1.89 equiv; in experiment [5] it was 77%. Moreover, the outcome in experiment [2] and in experiment [3] was inactive. In addition, in experiment [7], the “Ratio EC50” value is on record as 10. For the same molecule, in experiment [4] (setting [9]), the EC50 is 40 nM.

As to `COc1ccc(/C=C/C(=O)c2cc(C)c(C)cc2O)cc1O`, the Activity in experiment [1] turned out to be 0.12 equiv; in experiment [5], 56%. Moreover, the result in experiment [2] and in experiment [3] was inactive. In experiment [4] (setting [9]), the EC50 stood at 200 nM.

In the case of `Cc1cc2oc(-c3ccc(N4CCCC4)cc3)cc(=O)c2cc1C`, the Activity in experiment [1] was 0.12 equiv; in experiment [5], 2%. Also, the outcome in experiment [2] and in experiment [3] was inactive. In addition, in experiment [4] (setting [9]), the EC50 was above 500 nM.

With `COc1cc(-c2oc3cc(C)c(C)cc3c(=O)c2O)ccc1OCc1ccccc1`, the Activity in experiment [1] came out at 0.27 equiv; in experiment [5] it was 14%. Further, the result in experiment [2] and in experiment [3] was inactive. In addition, the EC50 in experiment [4] (setting [9]) was 170 nM.

As for `COc1cc(-c2ccc([N+](=O)[O-])c(O)c2)nc2ccccc12`, the Activity in experiment [1] turned out to be 0.18 equiv; in experiment [5], 25%. The outcome in experiment [2] and in experiment [3] was inactive. Also, the EC50 entry in experiment [4] (ht-22) was “Not Active”.

As to `COc1cc(-c2cc(=O)c3cc(C)c(C)cc3o2)ccc1O`, the Activity in experiment [1] was found to be 0.12 equiv; in experiment [5], 41%. Further, the result in experiment [2] and in experiment [3] was inactive. Moreover, the “Ratio EC50” value in experiment [7] was determined as 10. For the same molecule, the EC50 in experiment [4] (setting [9]) stood at 30 nM.

On to `O=c1c(O)c(-c2ccc(O)c(O)c2)oc2cc(O)ccc12` [FISETIN], for which the EC50 came to 2000 nM in experiment [8] and 3000 nM in experiment [4] (setting [9]). The Activity in experiment [1] was determined as 3 equiv; in experiment [5] it was 80%. For the same molecule, the outcome in experiment [2], in experiment [3] and in experiment [6] was Active.

As to `COc1cc(-c2ccc(N(C)C)cc2)nc2ccccc12`, the figures for the Activity in experiment [1] and in experiment [5] were 0.06 equiv and 62%, respectively. Also, the result in experiment [2] and in experiment [3] was inactive. Further, in experiment [4] (setting [9]), the EC50 was found to be 60 nM.

For `CN(C)c1ccc(-c2cc(=O)c3ccc4ccccc4c3o2)cc1`, the values for the Activity in experiment [1] and in experiment [5] were 0.24 equiv and 35%, respectively. For the same molecule, the result in experiment [2] and in experiment [3] was inactive. For the same molecule, in experiment [4] (setting [9]), the EC50 came to 250 nM.

In the case of `O=c1c(O)c(-c2ccc(N3CCCC3)c(O)c2)oc2c1ccc1ccccc12`, the Activity in experiment [1] came to 2.1 equiv; in experiment [5], 50%. For the same molecule, the result in experiment [2] and in experiment [3] was Active. For the same molecule, the “Ratio EC50” value in experiment [7] was 600. Besides, the EC50 in experiment [4] (setting [9]) was found to be 5 nM. The outcome in experiment [6] was inactive.

`O=C(/C=C/c1ccc(O)c(O)c1)c1ccc2ccccc2c1O`: the Activity in experiment [1] is 2.8 equiv; in experiment [5], 75%. Further, the result in experiment [2], in experiment [3] and in experiment [6] was Active. In addition, the EC50 in experiment [4] (setting [9]) was 80 nM.

Consider `COc1cc(-c2ccc(O)c(O)c2)nc2ccccc12`, for which the Activity in experiment [1] was 0.36 equiv; in experiment [5] it was 85%. Besides, the result in experiment [2] was Active. Besides, the result in experiment [3] and in experiment [6] was inactive. In experiment [7], the “Ratio EC50” value amounted to 75. The EC50 in experiment [4] (setting [9]) amounted to 40 nM.

Turning to `Oc1ccc(-c2cc(OC3CCCC3)c3ccccc3n2)cc1O` [CMS-121], the Activity in experiment [1] was 0.4 equiv; in experiment [5] it was 82%. In addition, the outcome in experiment [2] and in experiment [3] was Active. The EC50 in experiment [4] (setting [9]) was found to be 7 nM. Also, the outcome in experiment [6] was inactive.

For `COc1ccc(-c2cc(OC)c3ccccc3n2)cc1O`, the results for the Activity in experiment [1] and in experiment [5] were 0.24 equiv and 69%, respectively. Further, the result in experiment [2] and in experiment [3] was inactive. Further, the concentration giving a half-maximal response (EC50) entry in experiment [4] (ht-22) is “Not Active”.
